Measured values: ChEMBL document CHEMBL4002574, “Structure-based exploration and exploitation of the S4 subsite of norovirus 3CL protease in the design of potent and permeable inhibitors” (Eur J Med Chem, 2017)
pEC50, pIC50: −log10 of the molar value.

What was measured:
[1] = Inhibition of Norovirus 3CL protease preincubated for 30 mins followed by addition of Edans-DFHLQ/GP-Dabcyl as substrate measured after 1 hr by FRET assay
In short: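 Protease preincubated 30 min at 37°C with serially diluted compound or DMSO in 20 mM HEPES pH 8, 200 mM NaCl, 0.4 mM EDTA, 60% glycerol, 6 mM DTT; Edans-DFHLQ/GP-Dabcyl substrate then added. Fluorescence (ex 360/em 460 nm) read 1 h later; background (substrate, no protease) subtracted; IC50 from variable-slope dose-response fit.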

[2] = Cytotoxicity against human HG23 cells measured after 72 hrs by […] CytoTox-96 non-radioactive assay; format: cell-based
Norovirus = experiment: Antiviral activity Norovirus infected in human HG23 cells assessed as decrease in viral RNA level measured after 48 hrs by qRT-PCR analysis; format: functional, cell-based; conditions: HG23, 48 h
In short: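 Norwalk virus replicon-bearing HG23 cells, confluent and semi-confluent, exposed 48 h to compound (up to 100 μM) or DMSO (<0.1%) in medium. Total RNA extracted, viral genome quantified by real-time qRT-PCR; EC50 derived from concentration-response data.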

Row | Structure (SMILES) | pIC50 [1] | CC50 at 72 h [2] [nM] | pEC50 (Norovirus)
1 | O=C[C@H](C[C@@H]1CCNC1=O)NC(=O)[C@H](CC1CCCCC1)NS(=O)(=O)CCc1cccc(Cl)c1 | 5.64 | > 100000 | 5.96
2 | O=C[C@H](C[C@@H]1CCNC1=O)NC(=O)[C@H](CC1CCCCC1)NS(=O)(=O)CCN1C(=O)c2ccccc2C1=O | 5.60 | > 100000 | 5.64
3 | O=C[C@H](C[C@@H]1CCNC1=O)NC(=O)[C@H](CC1CCCCC1)NS(=O)(=O)c1cccc(Cl)c1 | 5.26 | > 100000 | 5.64
4 | O=C[C@H](C[C@@H]1CCNC1=O)NC(=O)[C@H](CC1CCCCC1)NS(=O)(=O)c1ccc(Cl)cc1 | 5.24 | > 100000 | 5.46
5 | CCCCCCCCCCOC(=O)N[C@@H](CC1CCCCC1)C(=O)N[C@@H](C[C@@H]1CCNC1=O)C(O)S(=O)(=O)O (stereo partly specified) | 6.40 | 34500 | 6.70
6 | O=C[C@H](C[C@@H]1CCNC1=O)NC(=O)[C@H](CC1CCCCC1)NS(=O)(=O)Cc1ccccc1 | 5.35 | > 100000 | 5.39
7 | O=C1NCC[C@H]1C[C@H](NC(=O)[C@H](CC1CCCCC1)NS(=O)(=O)Cc1ccc(Cl)cc1)C(O)S(=O)(=O)O (stereo partly specified) | 5.92 | > 100000 | 5.66
8 | O=C(N[C@@H](CC1CCCCC1)C(=O)N[C@@H](C[C@@H]1CCNC1=O)C(O)S(=O)(=O)O)OCCc1cccc(Cl)c1 (stereo partly specified) | 6.30 | 46700 | 7.00
9 | O=C1NCC[C@H]1C[C@H](NC(=O)[C@H](CC1CCCCC1)NS(=O)(=O)c1cccs1)C(O)S(=O)(=O)O (stereo partly specified) | 5.07 | > 100000 | 5.09
10 | O=C(N[C@@H](CC1CCCCC1)C(=O)N[C@@H](C[C@@H]1CCNC1=O)C(O)S(=O)(=O)O)OCCOCc1ccccc1 (stereo partly specified) | 5.80 | > 100000 | 6.52
11 | O=C1NCC[C@H]1C[C@H](NC(=O)[C@H](CC1CCCCC1)NS(=O)(=O)CCc1ccccc1)C(O)S(=O)(=O)O (stereo partly specified) | 5.68 | > 100000 | 6.10
12 | COc1ccc(OCCCS(=O)(=O)N[C@@H](CC2CCCCC2)C(=O)N[C@H](C=O)C[C@@H]2CCNC2=O)cc1 | 5.74 | > 100000 | 6.70
13 | O=C[C@H](C[C@@H]1CCNC1=O)NC(=O)[C@H](CC1CCCCC1)NS(=O)(=O)Cc1ccc(Cl)cc1 | 5.74 | > 100000 | 5.62
14 | O=C[C@H](C[C@@H]1CCNC1=O)NC(=O)[C@H](CC1CCCCC1)NC(=O)OCCc1cccc(Cl)c1 | 6.22 | 43200 | 7.00
15 | O=C1NCC[C@H]1C[C@H](NC(=O)[C@H](CC1CCCCC1)NS(=O)(=O)CCN1C(=O)c2ccccc2C1=O)C(O)S(=O)(=O)O (stereo partly specified) | 5.59 | > 100000 | 5.68
16 | CCCCCCCCCCOC(=O)N[C@@H](CC1CCCCC1)C(=O)N[C@H](C=O)C[C@@H]1CCNC1=O | 6.52 | 32100 | 7.00

Row | Structure (SMILES) | pIC50 [1] | CC50 at 72 h [2] [nM] | pEC50 (Norovirus)
17 | O=C1NCC[C@H]1C[C@H](NC(=O)[C@H](CC1CCCCC1)NS(=O)(=O)c1cccc(Cl)c1)C(O)S(=O)(=O)O (stereo partly specified) | 5.24 | > 100000 | 5.72
18 | COc1ccc(OCCCS(=O)(=O)N[C@@H](CC2CCCCC2)C(=O)N[C@@H](C[C@@H]2CCNC2=O)C(O)S(=O)(=O)O)cc1 (stereo partly specified) | 5.80 | > 100000 | 6.70
19 | O=C1NCC[C@H]1C[C@H](NC(=O)[C@H](CC1CCCCC1)NS(=O)(=O)c1ccc(Cl)cc1)C(O)S(=O)(=O)O (stereo partly specified) | 5.29 | > 100000 | 5.14
20 | O=C1NCC[C@H]1C[C@H](NC(=O)[C@H](CC1CCCCC1)NS(=O)(=O)c1ccc(F)cc1)C(O)S(=O)(=O)O (stereo partly specified) | 5.21 | > 100000 | 5.68
21 | O=C[C@H](C[C@@H]1CCNC1=O)NC(=O)[C@H](CC1CCCCC1)NS(=O)(=O)c1ccc(F)cc1 | 5.32 | > 100000 | 5.70
22 | O=C[C@H](C[C@@H]1CCNC1=O)NC(=O)[C@H](CC1CCCCC1)NS(=O)(=O)c1ccccc1 | 5.07 | > 100000 | 5.02
23 | O=C[C@H](C[C@@H]1CCNC1=O)NC(=O)[C@H](CC1CCCCC1)NS(=O)(=O)CCc1ccccc1 | 5.74 | > 100000 | 6.15
24 | CCCCCCCCS(=O)(=O)N[C@@H](CC1CCCCC1)C(=O)N[C@@H](C[C@@H]1CCNC1=O)C(O)S(=O)(=O)O (stereo partly specified) | 5.96 | 35400 | 6.70
25 | O=C[C@H](C[C@@H]1CCNC1=O)NC(=O)[C@H](CC1CCCCC1)NS(=O)(=O)c1cccs1 | 4.98 | > 100000 | 5.07
26 | O=C[C@H](C[C@@H]1CCNC1=O)NC(=O)[C@H](CC1CCCCC1)NC(=O)OCCOCc1ccccc1 | 5.68 | > 100000 | 6.70
27 | O=C1NCC[C@H]1C[C@H](NC(=O)[C@H](CC1CCCCC1)NS(=O)(=O)c1ccccc1)C(O)S(=O)(=O)O (stereo partly specified) | 4.87 | > 100000 | 4.91
28 | CCCCCCCCS(=O)(=O)N[C@@H](CC1CCCCC1)C(=O)N[C@H](C=O)C[C@@H]1CCNC1=O | 5.92 | 33800 | 6.52
29 | O=C1NCC[C@H]1C[C@H](NC(=O)[C@H](CC1CCCCC1)NS(=O)(=O)Cc1ccccc1)C(O)S(=O)(=O)O (stereo partly specified) | 5.37 | > 100000 | 5.37
30 | O=C1NCC[C@H]1C[C@H](NC(=O)[C@H](CC1CCCCC1)NS(=O)(=O)CCc1cccc(Cl)c1)C(O)S(=O)(=O)O (stereo partly specified) | 5.72 | > 100000 | 6.10
31 | O=C[C@H](C[C@@H]1CCNC1=O)NC(=O)[C@H](CC1CCCCC1)NS(=O)(=O)c1ccc(-c2ccccc2)cc1 | 5.89 | > 100000 | 5.89
32 | O=C1NCC[C@H]1C[C@H](NC(=O)[C@H](CC1CCCCC1)NS(=O)(=O)c1ccc(-c2ccccc2)cc1)C(O)S(=O)(=O)O (stereo partly specified) | 5.96 | > 100000 | 5.92
